From ChEMBL document CHEMBL3421570, “Combinatorial Libraries As a Tool for the Discovery of Novel, Broad-Spectrum Antibacterial Agents Targeting the ESKAPE Pathogens” (J Med Chem, 2015)
In brackets after ≈: the same amount, converted by molar mass. Activity calls are given as the source filed them. No cut-off for these calls is given here.

Legend:
Acinetobacter baumannii [1] = experiment: Bactericidal activity against Acinetobacter baumannii after 24 hrs; format: functional
Enterobacter cloacae [2] = experiment: Antibiofilm activity against Enterobacter cloacae incubated for 24 hrs followed by biofilm resuspension in PBS and measured after 24 hrs; format: functional
Procedure, shortened: (§1)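 Biofilms grown 24 h in 96-well plates from overnight cultures standardized to OD600 0.5 in fresh medium (human serum only for S. aureus; TSB for Gram-positives, LB for Gram-negatives). Medium then replaced with fresh medium containing a concentration range above and below MIC, 37°C overnight. After 24 h biofilm resuspended in PBS, serially diluted, plated in duplicate, CFU counted after 24 h at 37°C. Activity relative to untreated; three technical replicates; MBEC50 reported.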

Acinetobacter baumannii [3] = experiment: Antimicrobial activity against Acinetobacter baumannii assessed as inhibition of microbial growth after 24 hrs; format: functional
Procedure, shortened: (§2)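 Broth microdilution against multidrug-resistant clinical ESKAPE isolates. Overnight cultures (TSB for Gram-positives, LB for Gram-negatives) diluted 1:1000 in fresh medium, compound in DMF (≤2.0% DMF) added at decreasing concentrations, 37°C.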

Klebsiella pneumoniae [4] = experiment: Ratio of MIC for Klebsiella pneumoniae measured after 8 cycle passage to MIC for wild type Klebsiella pneumoniae; format: functional
Klebsiella pneumoniae [5] = experiment: Antibiofilm activity against Klebsiella pneumoniae incubated for 24 hrs followed by biofilm resuspension in PBS and measured after 24 hrs; format: functional; procedure, shortened: as §1
[6] = Selectivity index, ratio of IC50 for human A549 cells to MIC for Acinetobacter baumannii
Pseudomonas aeruginosa [7] = experiment: Antimicrobial activity against Pseudomonas aeruginosa assessed as inhibition of microbial growth at 45 uM after 24 hrs; format: functional, organism-based
Procedure, shortened: (§3)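 Broth microdilution single-concentration read: overnight cultures diluted 1:1000, compound in DMF (≤2.0%) added, 37°C for 24 h, growth inhibition scored visually by lack of turbidity; triplicate. Gram-positives grown in TSB, Gram-negatives in LB.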

Pseudomonas aeruginosa [8] = experiment: Bactericidal activity against Pseudomonas aeruginosa after 24 hrs; format: functional
Acinetobacter baumannii [9] = experiment: Induction of spontaneous mutation in Acinetobacter baumannii at 2 to 10 MIC; format: functional, organism-based
[10] = Selectivity index, ratio of IC50 for human A549 cells to MIC for Staphylococcus aureus
Acinetobacter baumannii [11] = experiment: Ratio of MIC for Acinetobacter baumannii measured after 8 cycle passage to MIC for wild type Acinetobacter baumannii; format: functional
[12] = Cytotoxicity against human A549 cells assessed as cell viability recovery at 225 uM after 48 hrs by MTT assay; format: cell-based; details: read-out: Activity
Procedure, shortened: (§4)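 A549 cells grown in F-12K with L-glutamine, 10% FBS, 1% penicillin-streptomycin, seeded at 1.0 × 10^5 ml−1, allowed to adhere 24 h (37°C, 5% CO2), then exposed to compound in 45% w/v (2-hydroxypropyl)-β-cyclodextrin vehicle for 48 h. MTT 4 h, formazan solubilized in DMSO, absorbance 540 nm. Percent recovery versus vehicle-only; IC50 derived; at least three independent experiments.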

Klebsiella pneumoniae [13] = experiment: Induction of spontaneous mutation in Klebsiella pneumoniae at 2 to 10 MIC; format: functional, organism-based
Enterococcus faecium [14] = experiment: Induction of spontaneous mutation in Enterococcus faecium at 2 to 10 MIC; format: functional, organism-based
Staphylococcus aureus [15] = experiment: Ratio of MIC for Staphylococcus aureus measured after 8 cycle passage to MIC for wild type Staphylococcus aureus; format: functional
Enterobacter cloacae [16] = experiment: Antimicrobial activity against Enterobacter cloacae assessed as inhibition of microbial growth at 45 uM after 24 hrs; format: functional, organism-based; procedure, shortened: as §3
Enterococcus faecium [17] = experiment: Antimicrobial activity against Enterococcus faecium assessed as inhibition of microbial growth at 45 uM after 24 hrs; format: functional, organism-based; procedure, shortened: as §3
Staphylococcus aureus [18] = experiment: Bactericidal activity against Staphylococcus aureus after 24 hrs; format: functional
[19] = Selectivity index, ratio of IC50 for human A549 cells to MIC for Klebsiella pneumoniae
Staphylococcus aureus [20] = experiment: Antimicrobial activity against Staphylococcus aureus assessed as inhibition of microbial growth at 45 uM after 24 hrs; format: functional, organism-based; procedure, shortened: as §3
Acinetobacter baumannii [21] = experiment: Antimicrobial activity against Acinetobacter baumannii assessed as inhibition of microbial growth at 45 uM after 24 hrs; format: functional, organism-based; procedure, shortened: as §3
Staphylococcus aureus [22] = experiment: Antimicrobial activity against Staphylococcus aureus USA300 strain FPR3757 infected in mouse model of lethal peritonitis assessed as mouse survival at 2 uM, im dosed 1 hr post infection and measured after 5 days post infection; format: functional, organism-based
Procedure, shortened: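 Mice, six per group, infected i.p. with 1 × 10^8 CFU ml−1 S. aureus USA300 FPR3757 in PBS with 5% mucin. Compound given i.m. at 2 μM 1 h later; vehicle 45% w/v (2-hydroxypropyl)-β-cyclodextrin in water i.v.; vancomycin i.v. as control. Monitored twice daily for 5 days, pre-moribund animals euthanized. Survival compared by log-rank test.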

Enterobacter cloacae [23] = experiment: Induction of spontaneous mutation in Enterobacter cloacae at 2 to 10 MIC; format: functional, organism-based
Staphylococcus aureus [24] = experiment: Antimicrobial activity against Staphylococcus aureus assessed as inhibition of microbial growth after 24 hrs; format: functional; procedure, shortened: as §2
Staphylococcus aureus [25] = experiment: Bactericidal activity against methicillin-resistant Staphylococcus aureus at MIC measured after drug wash out after 120 mins by time kill assay; format: functional
Procedure, shortened: (§5)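 MRSA from stationary phase was regrown 3 h in TSB and seeded at OD600 0.5. […] After 120 min, cells were centrifuged and washed, serially diluted and plated for CFU. Percent recovery is relative to no-drug controls.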

Staphylococcus aureus [26] = experiment: Effect on bacterial density of methicillin-resistant Staphylococcus aureus at MIC measured over 2 hrs period by time kill assay; format: functional, organism-based
Enterobacter cloacae [27] = experiment: Antimicrobial activity against Enterobacter cloacae assessed as inhibition of microbial growth after 24 hrs; format: functional; procedure, shortened: as §2
Staphylococcus aureus [28] = experiment: Induction of spontaneous mutation in Staphylococcus aureus at 2 to 10 MIC; format: functional, organism-based
[29] = Cytotoxicity against human A549 cells assessed as cell viability recovery up to 100 uM after 48 hrs by MTT assay; format: cell-based; details: read-out: Activity; procedure, shortened: as §4
Enterococcus faecium [30] = experiment: Bactericidal activity against Enterococcus faecium after 24 hrs; format: functional
Pseudomonas aeruginosa [31] = experiment: Induction of spontaneous mutation in Pseudomonas aeruginosa at 2 to 10 MIC; format: functional, organism-based; details: 2 to 10 x MIC
[32] = Selectivity index, ratio of IC50 for human A549 cells to MIC for Pseudomonas aeruginosa
[33] = Selectivity index, ratio of IC50 for human A549 cells to MIC for Enterobacter cloacae
Acinetobacter baumannii [34] = experiment: Antibiofilm activity against Acinetobacter baumannii incubated for 24 hrs followed by biofilm resuspension in PBS and measured after 24 hrs; format: functional; procedure, shortened: as §1
[35] = Selectivity index, ratio of IC50 for human A549 cells to MIC for Enterococcus faecium
Klebsiella pneumoniae [36] = experiment: Antimicrobial activity against Klebsiella pneumoniae assessed as inhibition of microbial growth after 24 hrs; format: functional; procedure, shortened: as §2
Klebsiella pneumoniae [37] = experiment: Antimicrobial activity against Klebsiella pneumoniae assessed as inhibition of microbial growth at 45 uM after 24 hrs; format: functional, organism-based; procedure, shortened: as §3
Pseudomonas aeruginosa [38] = experiment: Antimicrobial activity against Pseudomonas aeruginosa assessed as inhibition of microbial growth after 24 hrs; format: functional; procedure, shortened: as §2
Pseudomonas aeruginosa [39] = experiment: Antibiofilm activity against Pseudomonas aeruginosa incubated for 24 hrs followed by biofilm resuspension in PBS and measured after 24 hrs; format: functional; procedure, shortened: as §1
[40] = Induction of hemolysis in human RBC at 10 uM incubated for 15 mins; format: cell-based, Erythrocyte; details: red blood cells, read-out: Activity
Procedure, shortened: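 Human RBCs from whole blood, resuspended 20% v/v in HA buffer (NaCl, CaCl2), compound 10 μM, 15 min at 37°C. Centrifuged 5,500 g for 1 min, supernatant OD543 read. Percent hemolysis against DMF vehicle (0%) and 1.0% Triton X-100 (100%); triplicate.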

Staphylococcus aureus [41] = experiment: Bactericidal activity against methicillin-resistant Staphylococcus aureus assessed as cell survival recovery at MIC measured after drug wash out after 120 mins by time kill assay; format: functional; procedure, shortened: as §5
Enterobacter cloacae [42] = experiment: Bactericidal activity against Enterobacter cloacae after 24 hrs; format: functional
Klebsiella pneumoniae [43] = experiment: Antimicrobial activity against Klebsiella pneumoniae isolate 1441 assessed as inhibition of microbial growth in presence of 100 uM efflux pump inhibitor reserpine after 24 hrs; format: functional, organism-based
Enterococcus faecium [44] = experiment: Antimicrobial activity against Enterococcus faecium assessed as inhibition of microbial growth after 24 hrs; format: functional; procedure, shortened: as §2
A549 = experiment: Cytotoxicity against human A549 cells after 48 hrs by MTT assay; format: cell-based; details: A549, 48 h; procedure, shortened: as §4
Enterobacter cloacae [45] = experiment: Ratio of MIC for Enterobacter cloacae measured after 8 cycle passage to MIC for wild type Enterobacter cloacae; format: functional
Enterococcus faecium [46] = experiment: Antibiofilm activity against Enterococcus faecium incubated for 24 hrs followed by biofilm resuspension in PBS and measured after 24 hrs; format: functional; procedure, shortened: as §1
Staphylococcus aureus [47] = experiment: Antibiofilm activity against Staphylococcus aureus incubated for 24 hrs followed by biofilm resuspension in PBS and measured after 24 hrs; format: functional; procedure, shortened: as §1
Klebsiella pneumoniae [48] = experiment: Bactericidal activity against Klebsiella pneumoniae after 24 hrs; format: functional

SMILES: CCCCCCCN1C(=N)N(CCCC[C@H]2CNC(=N)N2CCCCC2CCCCC2)C[C@@H]1CC1CCCCC1
- MBC90 (Acinetobacter baumannii [1]): 2.8 µM (≈ 1.56 µg/mL)
- MBEC50 (Enterobacter cloacae [2]): 13 µM
- MIC (Acinetobacter baumannii [3]): 1.6 µM
- Ratio (Klebsiella pneumoniae [4]): <=8
- MBEC50 (Klebsiella pneumoniae [5]): 6.3 µM
- Selectivity Index [6]: >139
- growth inhibition (GI) (Pseudomonas aeruginosa [7]): Active
- MBC90 (Pseudomonas aeruginosa [8]): 4 µM (≈ 2.23 µg/mL)
- Activity (Acinetobacter baumannii [9]): inactive
- Selectivity Index [10]: >139
- Ratio (Acinetobacter baumannii [11]): <=8
- viability at 48 h, 225 µM [12]: > 50%
- Activity (Klebsiella pneumoniae [13]): inactive
- Activity (Enterococcus faecium [14]): inactive
- Ratio (Staphylococcus aureus [15]): 16
- growth inhibition (GI) (Enterobacter cloacae [16]): Active
- growth inhibition (GI) (Enterococcus faecium [17]): Active
- MBC90 (Staphylococcus aureus [18]): 3.9 µM (≈ 2.17 µg/mL)
- Selectivity Index [19]: >139
- growth inhibition (GI) (Staphylococcus aureus [20]): Active
- growth inhibition (GI) (Acinetobacter baumannii [21]): Active
- Activity (Staphylococcus aureus [22]): Active
- Activity (Enterobacter cloacae [23]): inactive
- MIC (Staphylococcus aureus [24]): 1.6 µM
- fold change (FC) (Staphylococcus aureus [25]): 2.5
- Activity (Staphylococcus aureus [26]): inactive
- MIC (Enterobacter cloacae [27]): 1.6 µM
- Activity (Staphylococcus aureus [28]): inactive
- viability at 48 h [29]: > 65%
- MBC90 (Enterococcus faecium [30]): 2.9 µM (≈ 1.62 µg/mL)
- Activity (Pseudomonas aeruginosa [31]): inactive
- Selectivity Index [32]: >139
- Selectivity Index [33]: >139
- MBEC50 (Acinetobacter baumannii [34]): 14 µM
- Selectivity Index [35]: >139
- MIC (Klebsiella pneumoniae [36]): 1.6 µM
- growth inhibition (GI) (Klebsiella pneumoniae [37]): Active
- MIC (Pseudomonas aeruginosa [38]): 1.6 µM
- MBEC50 (Pseudomonas aeruginosa [39]): 34 µM
- hemolysis at 0.25 h, 10 µM [40]: 0.34%
- Survival (Staphylococcus aureus [41]): 0.2%
- MBC90 (Enterobacter cloacae [42]): 9.6 µM (≈ 5.35 µg/mL)
- growth inhibition (GI) (Klebsiella pneumoniae [43]): Active
- MIC (Enterococcus faecium [44]): 1.6 µM
- IC50 (A549): > 225 µM
- Ratio (Enterobacter cloacae [45]): <=8
- MBEC50 (Enterococcus faecium [46]): 28 µM
- MBEC50 (Staphylococcus aureus [47]): 7.6 µM
- MBC90 (Klebsiella pneumoniae [48]): 4.5 µM (≈ 2.51 µg/mL)
